Experimental data as given in ChEMBL document CHEMBL1121489, “6-(Substituted-amino)-4H-s-triazolo[4,3-a][1,4]benzodiazepines and 4-(substituted-amino)-6H-s-triazolo[4,3-a][1,4]benzodiazepines with potential antianxiety activity” (1980).

Key:
Assay type in all cases: functional
[1] = species: Mus musculus; assay: Effect on loss of traction (Tr) in Carworth farms male albino mice
Summary of the method: (§1)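 Male albino CF-1 mice (18–22 g). Compounds were dissolved or suspended in 0.25% aqueous methylcellulose and given ip to groups of four or six mice per dose, at multiple dose levels spaced 0.3 log apart. ED50 values were calculated by the Spearman–Karber method.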

[2] = species: Mus musculus; assay: Effect on pentylenetetrazole-induced clonic convulsions (P) in Carworth farms male albino mice; summary of the method: as §1
[3] = species: Mus musculus; assay: Effect on antagonism of nicotine-induced death (D) in Carworth farms male albino mice; summary of the method: as §1
[4] = species: Mus musculus; assay: Effect on antagonism of nicotine-induced tonic-extensor convulsions (TE) in Carworth farms male albino mice; summary of the method: as §1
[5] = species: Mus musculus; assay: Effect on bicuculline-induced tonic-extensor convulsions (B) in Carworth farms male albino mice; summary of the method: as §1
[6] = species: Mus musculus; assay: Effect on potentiation of gamma-butyrolactone-induced sleep (gamma-B) in Carworth farms male albino mice; summary of the method: as §1
[7] = species: Mus musculus; assay: Effect on prolongation of hypoxic survival time (HS) in Carworth farms male albino mice; summary of the method: as §1
[8] = species: Mus musculus; assay: Effect on bicuculline-induced tonic-extensor convulsions (B) in Carworth farms male albino mice.
Summary of the method: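 CF-1 male albino mice, 18–22 g. Unless otherwise indicated, compounds were dissolved or suspended in 0.25% aqueous methylcellulose and given ip to groups of 4 or 6 mice per dose. Several dose levels were spaced at 0.3 log intervals. ED50 was calculated by the Spearman–Karber method.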

[9] = species: Mus musculus; assay: Effect on antagonism of nicotine-induced tonic-extensor convulsions (TE) in Carworth farms male albino mice.; summary of the method: as §1

Structure (SMILES) | ED50 [1] | ED50 [2] | ED50 [3] | ED50 [4] | ED50 [5] | ED50 [6] | ED50 [7] | ED50 [8] | ED50 [9]
Cc1nnc2n1-c1ccc(Cl)cc1C(c1ccccc1)=NC2 [ALPRAZOLAM] | 0.6 mg/kg | 0.1 mg/kg | 0.02 mg/kg | 0.02 mg/kg | 0.2 mg/kg | 0.08 mg/kg | 0.2 mg/kg | – | –
Cc1nnc2n1-c1ccc(Cl)cc1C(N1CCCCCC1)=NC2 | > 100 mg/kg | – | > 100 mg/kg | > 100 mg/kg | – | – | – | – | –
CCCCCCNC1=NCc2nnc(C)n2-c2ccc(Cl)cc21 | > 100 mg/kg | – | > 100 mg/kg | > 100 mg/kg | – | – | – | – | –
Cc1nnc2n1-c1ccc(Cl)cc1CN=C2N1CCN(C)CC1 | > 100 mg/kg | > 50 mg/kg | – | > 100 mg/kg | > 50 mg/kg | 40 mg/kg | 40 mg/kg | – | –
Cc1nnc2n1-c1ccc(Cl)cc1CN=C2N1CCCC1 | > 6 mg/kg | – | – | > 6 mg/kg | – | > 6 mg/kg | – | > 6 mg/kg | –
CN1C(=O)CN=C(c2ccccc2)c2cc(Cl)ccc21 [DIAZEPAM] | 7 mg/kg | 0.1 mg/kg | 0.28 mg/kg | 0.28 mg/kg | 2.6 mg/kg | 0.035 mg/kg | 0.2 mg/kg | – | –
Cc1nnc2n1-c1ccc(Cl)cc1CN=C2N1CCCCCC1 | > 100 mg/kg | – | – | > 100 mg/kg | – | – | – | – | –
Cc1nnc2n1-c1ccc(Cl)cc1CN=C2N1CCCCC1 | > 100 mg/kg | – | – | – | – | – | – | – | > 100 mg/kg
Cc1nnc2n1-c1ccc(Cl)cc1C(N1CCCC1)=NC2 | > 100 mg/kg | > 50 mg/kg | 18 mg/kg | 18 mg/kg | > 50 mg/kg | 7.4 mg/kg | > 50 mg/kg | – | –
Cc1nnc2n1-c1ccc(Cl)cc1CN=C2N1CCOCC1 | > 100 mg/kg | 40 mg/kg | – | > 100 mg/kg | > 50 mg/kg | > 50 mg/kg | – | – | –
Cc1nnc2n1-c1ccc(Cl)cc1C(N1CCN(C)CC1)=NC2 | > 100 mg/kg | – | > 100 mg/kg | > 100 mg/kg | – | – | – | – | –
Cc1nnc2n1-c1ccc(Cl)cc1C(N1CCOCC1)=NC2 | > 100 mg/kg | – | 71 mg/kg | 80 mg/kg | – | – | – | – | –
Cc1nnc2n1-c1ccc(Cl)cc1C(N1CCN(c3ccccc3)CC1)=NC2 | > 100 mg/kg | – | > 100 mg/kg | > 100 mg/kg | – | – | – | – | –
Cc1nnc2n1-c1ccc(Cl)cc1C(N1CCN(CCO)CC1)=NC2 | > 100 mg/kg | – | > 100 mg/kg | > 100 mg/kg | – | – | – | – | –
Cc1nnc2n1-c1ccc(Cl)cc1C(N1CCCCC1)=NC2 | 0.3 mg/kg | 1.1 mg/kg | 0.4 mg/kg | 0.4 mg/kg | 0.7 mg/kg | 0.9 mg/kg | 0.3 mg/kg | – | –
